According to ChEMBL document CHEMBL4390691, “Discovery of 1,3-dihydro-2H-imidazo[4,5-c]quinolin-2-ones based novel, potent and PI3Kδ selective inhibitors” (Bioorg Med Chem Lett, 2019):
Calls of active or inactive are those of the source. The calls are words filed in the database; no cut-off is given here.

Assays:
[1] = molecular target: T1, Phosphatidylinositol 4,5-bisphosphate 3-kinase catalytic subunit delta isoform (Homo sapiens, UniProt O00329); experiment: Inhibition of human PI3Kdelta using PIP2 as substrate after 1 hr
T1 sequence (O00329 whole entry): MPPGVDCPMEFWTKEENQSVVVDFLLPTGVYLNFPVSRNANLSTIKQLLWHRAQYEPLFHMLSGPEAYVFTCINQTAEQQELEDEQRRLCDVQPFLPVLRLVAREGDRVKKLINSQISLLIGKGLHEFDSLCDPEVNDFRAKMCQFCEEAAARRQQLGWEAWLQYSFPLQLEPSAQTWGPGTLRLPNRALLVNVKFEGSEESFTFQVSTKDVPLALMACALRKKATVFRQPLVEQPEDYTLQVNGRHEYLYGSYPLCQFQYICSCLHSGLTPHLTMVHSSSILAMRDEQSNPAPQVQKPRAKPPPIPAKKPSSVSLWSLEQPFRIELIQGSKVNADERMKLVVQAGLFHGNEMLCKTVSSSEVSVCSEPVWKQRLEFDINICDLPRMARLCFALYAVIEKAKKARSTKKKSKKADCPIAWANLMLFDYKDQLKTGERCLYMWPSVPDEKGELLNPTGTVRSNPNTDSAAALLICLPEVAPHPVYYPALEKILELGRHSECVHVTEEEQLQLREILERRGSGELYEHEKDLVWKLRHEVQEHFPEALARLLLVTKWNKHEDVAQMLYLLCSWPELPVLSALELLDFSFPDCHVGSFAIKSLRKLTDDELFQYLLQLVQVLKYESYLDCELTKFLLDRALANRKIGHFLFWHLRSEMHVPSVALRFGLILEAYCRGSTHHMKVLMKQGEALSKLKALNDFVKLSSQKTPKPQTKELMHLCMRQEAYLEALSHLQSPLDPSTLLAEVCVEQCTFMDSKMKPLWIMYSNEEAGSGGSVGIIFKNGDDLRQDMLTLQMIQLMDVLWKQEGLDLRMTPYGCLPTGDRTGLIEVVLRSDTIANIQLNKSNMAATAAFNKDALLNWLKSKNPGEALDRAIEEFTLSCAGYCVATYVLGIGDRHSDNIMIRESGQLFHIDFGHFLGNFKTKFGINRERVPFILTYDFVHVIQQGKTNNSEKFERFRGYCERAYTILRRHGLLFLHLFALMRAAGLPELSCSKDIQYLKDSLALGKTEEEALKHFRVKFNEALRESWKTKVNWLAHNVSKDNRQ

[2] = molecular target: Serine/threonine-protein kinase mTOR (Homo sapiens, UniProt P42345); experiment: Inhibition of mTOR (unknown origin) assessed as reduction in p70S6K phosphorylation
[3] = molecular target: Phosphatidylinositol 4,5-bisphosphate 3-kinase catalytic subunit gamma isoform (Homo sapiens, UniProt P48736); experiment: Inhibition of human PI3Kgamma using PIP2 as substrate after 1 hr
[4] = Oral bioavailability in C57BL/6J mouse at 3 mg/kg measured up to 30 hrs by LC-MS/MS analysis; assay type: ADME, organism-based; conditions: in vivo
In short: (§1)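 Male C57BL/6J mice (n = 6) received single doses of 3 mg/kg po or 1 mg/kg iv. Plasma concentrations were measured by LC-MS. Values are mean ± SD. Oral bioavailability (%F) was calculated from the ratio to iv AUC.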

[5] = AUC (0 to infinity) in C57BL/6J mouse 3 mg/kg, po measured up to 30 hrs by LC-MS/MS analysis; assay type: ADME, organism-based; design: dose 3 mg/kg, route oral, time infinity; conditions: in vivo
In short: (§2)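 Single-dose PK in male C57BL/6J mice (n = 6), dosed 1 mg/kg iv or 3 mg/kg orally. Plasma drug levels were measured by LC-MS, and PK parameters (Tmax, Cmax, t1/2, Cl, AUC, %F) were derived. Values are given as mean ± SD. Oral bioavailability was calculated against the iv AUC.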

[6] = AUC (0 to infinity) in C57BL/6J mouse 1 mg/kg, iv measured up to 30 hrs by LC-MS/MS analysis; assay type: ADME, organism-based; design: dose 1 mg/kg, time infinity, route intravenous; conditions: in vivo; in short: as §2
[7] = Cmax in C57BL/6J mouse at 3 mg/kg, po measured up to 30 hrs by LC-MS/MS analysis; assay type: ADME, organism-based; design: dose 3 mg/kg, route oral; conditions: in vivo; in short: as §1
[8] = molecular target: Phosphatidylinositol 4,5-bisphosphate 3-kinase catalytic subunit beta isoform (Homo sapiens, UniProt P42338); experiment: Inhibition of human PI3Kbeta using PIP2 as substrate after 1 hr
[9] = Clearance in C57BL/6J mouse at 1 mg/kg, iv measured up to 30 hrs by LC-MS/MS analysis; assay type: ADME, organism-based; conditions: in vivo; in short: as §1
[10] = Half life in C57BL/6J mouse at 3 mg/kg, po measured up to 30 hrs by LC-MS/MS analysis; assay type: ADME, organism-based; conditions: in vivo; in short: as §1
[11] = Tmax in C57BL/6J mouse at 3 mg/kg, po measured up to 30 hrs by LC-MS/MS analysis; assay type: ADME, organism-based; conditions: in vivo; in short: as §1
[12] = molecular target: Phosphatidylinositol 4,5-bisphosphate 3-kinase catalytic subunit alpha isoform (Homo sapiens, UniProt P42336); experiment: Inhibition of human PI3Kalpha using PIP2 as substrate after 1 hr
[13] = molecular target: CYP2C9 (Homo sapiens, UniProt P11712); experiment: Inhibition of CYP2C9 in human liver microsomes at 10 uM using testosterone/dextromethorphan as probe substrate measured after 10 mins relative to control; assay type: ADME
[14] = species on record: Homo sapiens; experiment: Selectivity ratio of IC50 for human PI3Kgamma to IC50 for human PI3Kdelta
In short: (§3)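 IC50s for the PI3K α, β, γ and δ isoforms came from a commercial PI3K inhibitory activity assay kit. Each IC50 is the mean of at least two experiments. The ratio is the α, β or γ IC50 divided by the δ IC50.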

[15] = system: TMD8; experiment: Antitumor activity against human TMD8 cells xenografted in SCID mouse assessed as decrease in tumor volume at 3 to 30 mg/kg/day, po QD for 16 days and measured every alternate day; assay type: functional, organism-based
In short: (§4)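 Male SCID mice were inoculated with TMD-8 cells. Oral doses of 3, 10 and 30 mg/kg/day were given. The efficacy endpoint was inhibition of tumor volume relative to the vehicle (untreated) group.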

[16] = molecular target: T2, CYP1A2 (Homo sapiens, UniProt P05177); experiment: Inhibition of CYP1A2 in human liver microsomes at 10 uM using testosterone/dextromethorphan as probe substrate measured after 10 mins relative to control; assay type: ADME
T2 sequence (P05177 whole entry): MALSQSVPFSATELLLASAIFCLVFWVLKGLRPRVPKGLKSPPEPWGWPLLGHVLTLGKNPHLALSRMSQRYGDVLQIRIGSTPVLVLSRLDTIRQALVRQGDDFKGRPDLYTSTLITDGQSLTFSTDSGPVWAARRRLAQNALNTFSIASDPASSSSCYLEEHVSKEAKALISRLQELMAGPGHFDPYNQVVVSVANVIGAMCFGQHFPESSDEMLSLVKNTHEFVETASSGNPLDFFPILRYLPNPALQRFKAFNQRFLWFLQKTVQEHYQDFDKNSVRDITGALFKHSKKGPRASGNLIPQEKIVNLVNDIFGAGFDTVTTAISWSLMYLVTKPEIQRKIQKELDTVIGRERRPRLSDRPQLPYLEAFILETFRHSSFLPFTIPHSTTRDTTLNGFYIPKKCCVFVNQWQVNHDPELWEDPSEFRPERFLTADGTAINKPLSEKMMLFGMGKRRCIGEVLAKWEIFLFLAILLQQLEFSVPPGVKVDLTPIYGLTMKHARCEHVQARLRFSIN

[17] = molecular target: CYP2D6 (Homo sapiens, UniProt P10635); experiment: Inhibition of CYP2D6 in human liver microsomes at 10 uM using testosterone/dextromethorphan as probe substrate measured after 10 mins relative to control; assay type: ADME
[18] = molecular target: Voltage-gated inwardly rectifying potassium channel KCNH2 (Homo sapiens, UniProt Q12809); experiment: Inhibition of human ERG
[19] = molecular target: CYP3A4 (Homo sapiens, UniProt P08684); experiment: Inhibition of CYP3A4 in human liver microsomes at 10 uM using testosterone/dextromethorphan as probe substrate measured after 10 mins relative to control; assay type: ADME
[20] = molecular target: CYP2C19 (Homo sapiens, UniProt P33261); experiment: Inhibition of CYP2C19 in human liver microsomes at 10 uM using testosterone/dextromethorphan as probe substrate measured after 10 mins relative to control; assay type: ADME
[21] = Toxicity in DBA1/J mouse assessed as reduction in body weight at 30 mg/kg, po administered for […] measured thrice per week; assay type: organism-based; conditions: in vivo
In short: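 The model was collagen-induced arthritis in male DBA1j mice, with eight per group and four weeks of treatment. Body weight was recorded three times weekly as a marker of treatment-related side effects.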

[22] = species on record: Homo sapiens; experiment: Selectivity ratio of IC50 for human PI3Kalpha to IC50 for human PI3Kdelta; in short: as §3
[23] = system: TMD8; experiment: Antiproliferative activity against human TMD8 cells; assay type: functional, cell-based
[24] = molecular target: T3, CYP2C8 (Homo sapiens, UniProt P10632); experiment: Inhibition of CYP2C8 in human liver microsomes at 10 uM using testosterone/dextromethorphan as probe substrate measured after 10 mins relative to control; assay type: ADME
T3 sequence (P10632 whole entry): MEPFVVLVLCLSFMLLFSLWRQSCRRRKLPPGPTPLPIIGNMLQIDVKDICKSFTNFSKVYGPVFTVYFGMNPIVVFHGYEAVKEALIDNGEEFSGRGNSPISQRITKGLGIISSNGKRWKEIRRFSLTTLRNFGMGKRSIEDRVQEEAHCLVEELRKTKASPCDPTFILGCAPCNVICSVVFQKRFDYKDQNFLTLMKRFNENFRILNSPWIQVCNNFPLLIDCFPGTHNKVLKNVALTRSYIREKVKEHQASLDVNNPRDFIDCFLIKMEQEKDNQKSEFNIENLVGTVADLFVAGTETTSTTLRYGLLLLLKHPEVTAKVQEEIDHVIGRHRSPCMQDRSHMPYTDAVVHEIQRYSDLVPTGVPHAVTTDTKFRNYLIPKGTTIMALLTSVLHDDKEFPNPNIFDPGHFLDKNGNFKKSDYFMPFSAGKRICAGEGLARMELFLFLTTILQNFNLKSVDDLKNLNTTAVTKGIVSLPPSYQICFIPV

[25] = system: Mus musculus; experiment: Antiarthritic activity in complete Freund's adjuvant-induced DBA1/J mouse arthritis model assessed as inhibition in clinical arthritis score at 10 mg/kg, po administered […] relative to control; assay type: functional, organism-based
In short: (§5)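 Male DBA1j mice had arthritis induced with a collagen mixture and were enrolled once clinical signs appeared. Animals were split into four groups of eight: vehicle, a positive control and two doses of test compound. Treatment ran four weeks. The read-out was percentage inhibition of clinical arthritis score versus the vehicle group.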

[26] = system: Mus musculus; experiment: Antiarthritic activity in complete Freund's adjuvant-induced DBA1/J mouse arthritis model assessed as inhibition in clinical arthritis score at 30 mg/kg, po […] relative to control; assay type: functional, organism-based; in short: as §5
[27] = Protein binding in DBA1/J mouse plasma; assay type: ADME, cell-free; conditions: read-out: PPB (converted)
[28] = Toxicity in human TMD8 cells xenografted SCID mouse assessed as decrease in body weight at 30 mg/kg/day, po QD for 16 days; assay type: organism-based; conditions: in vivo, 384 h
In short: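 Male SCID mice bearing TMD-8 xenografts received oral doses of 3, 10 or 30 mg/kg/day. Body weight was recorded during treatment.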

[29] = system: TMD8; experiment: Antitumor activity against human TMD8 cells xenografted in SCID mouse assessed as decrease in tumor volume at 30 mg/kg/day, po QD for 16 days and measured every alternate day; assay type: functional; conditions: 384 h; in short: as §4
[30] = species on record: Homo sapiens; experiment: Selectivity ratio of IC50 for human PI3Kbeta to IC50 for human PI3Kdelta; in short: as §3

Chain of Phosphatidylinositol 4,5-bisphosphate 3-kinase catalytic subunit alpha isoform (P42336 whole entry, looked up, canonical isoform): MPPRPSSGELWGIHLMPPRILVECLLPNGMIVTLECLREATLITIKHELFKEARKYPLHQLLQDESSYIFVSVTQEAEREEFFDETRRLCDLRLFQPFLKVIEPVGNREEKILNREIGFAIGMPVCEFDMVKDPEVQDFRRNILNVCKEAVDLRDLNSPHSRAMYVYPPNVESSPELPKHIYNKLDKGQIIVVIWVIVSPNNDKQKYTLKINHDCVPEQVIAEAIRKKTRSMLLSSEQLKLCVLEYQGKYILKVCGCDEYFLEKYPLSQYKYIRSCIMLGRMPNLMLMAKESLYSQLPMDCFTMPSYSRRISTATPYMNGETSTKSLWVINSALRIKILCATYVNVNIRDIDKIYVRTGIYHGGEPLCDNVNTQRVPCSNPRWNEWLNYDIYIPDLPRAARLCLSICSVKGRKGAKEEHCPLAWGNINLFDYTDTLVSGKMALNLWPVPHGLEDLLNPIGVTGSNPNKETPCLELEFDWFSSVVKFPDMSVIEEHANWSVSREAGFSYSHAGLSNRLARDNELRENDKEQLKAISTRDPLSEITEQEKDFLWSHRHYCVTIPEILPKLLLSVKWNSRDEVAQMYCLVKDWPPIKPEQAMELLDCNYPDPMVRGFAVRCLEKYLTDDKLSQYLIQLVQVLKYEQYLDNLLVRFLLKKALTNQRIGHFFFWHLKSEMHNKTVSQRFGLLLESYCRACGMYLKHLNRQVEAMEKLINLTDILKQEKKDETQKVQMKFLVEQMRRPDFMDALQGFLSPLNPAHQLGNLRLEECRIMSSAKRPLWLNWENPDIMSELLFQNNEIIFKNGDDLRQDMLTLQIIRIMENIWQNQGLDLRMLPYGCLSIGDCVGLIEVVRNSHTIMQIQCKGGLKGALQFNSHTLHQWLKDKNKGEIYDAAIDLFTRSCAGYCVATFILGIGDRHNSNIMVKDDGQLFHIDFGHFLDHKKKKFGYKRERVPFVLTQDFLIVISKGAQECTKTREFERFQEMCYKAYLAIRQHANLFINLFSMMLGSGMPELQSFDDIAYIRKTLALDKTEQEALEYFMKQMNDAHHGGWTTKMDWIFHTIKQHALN
Chain of Phosphatidylinositol 4,5-bisphosphate 3-kinase catalytic subunit beta isoform (P42338 whole entry, canonical isoform): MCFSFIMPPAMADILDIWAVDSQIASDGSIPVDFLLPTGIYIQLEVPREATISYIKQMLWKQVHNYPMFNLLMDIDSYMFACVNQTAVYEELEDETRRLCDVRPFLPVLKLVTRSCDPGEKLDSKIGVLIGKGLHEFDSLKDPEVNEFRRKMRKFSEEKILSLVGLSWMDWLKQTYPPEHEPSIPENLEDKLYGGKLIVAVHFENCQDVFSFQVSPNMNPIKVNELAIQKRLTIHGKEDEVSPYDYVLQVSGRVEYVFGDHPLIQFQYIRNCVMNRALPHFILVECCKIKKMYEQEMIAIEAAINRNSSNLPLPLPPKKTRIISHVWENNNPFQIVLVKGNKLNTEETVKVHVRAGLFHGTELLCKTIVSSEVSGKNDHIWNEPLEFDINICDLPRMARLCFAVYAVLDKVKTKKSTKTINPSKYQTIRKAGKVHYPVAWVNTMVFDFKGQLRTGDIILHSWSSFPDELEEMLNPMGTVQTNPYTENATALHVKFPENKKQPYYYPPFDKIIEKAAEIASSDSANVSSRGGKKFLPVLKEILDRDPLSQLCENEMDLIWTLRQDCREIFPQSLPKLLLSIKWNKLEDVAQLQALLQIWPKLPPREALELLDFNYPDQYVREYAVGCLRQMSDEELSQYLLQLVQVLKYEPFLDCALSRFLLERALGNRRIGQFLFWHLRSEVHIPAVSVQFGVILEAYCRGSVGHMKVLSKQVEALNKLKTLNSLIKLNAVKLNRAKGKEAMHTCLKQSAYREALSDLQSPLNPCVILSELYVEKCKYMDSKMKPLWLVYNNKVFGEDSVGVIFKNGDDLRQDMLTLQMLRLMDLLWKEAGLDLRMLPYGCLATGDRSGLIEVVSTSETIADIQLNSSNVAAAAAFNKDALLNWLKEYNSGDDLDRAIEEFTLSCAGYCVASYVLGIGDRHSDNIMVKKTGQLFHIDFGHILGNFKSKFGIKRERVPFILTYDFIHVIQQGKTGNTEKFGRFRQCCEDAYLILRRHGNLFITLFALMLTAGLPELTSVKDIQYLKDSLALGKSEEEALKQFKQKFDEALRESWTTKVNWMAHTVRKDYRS
Chain of Phosphatidylinositol 4,5-bisphosphate 3-kinase catalytic subunit gamma isoform (P48736 whole entry, canonical isoform): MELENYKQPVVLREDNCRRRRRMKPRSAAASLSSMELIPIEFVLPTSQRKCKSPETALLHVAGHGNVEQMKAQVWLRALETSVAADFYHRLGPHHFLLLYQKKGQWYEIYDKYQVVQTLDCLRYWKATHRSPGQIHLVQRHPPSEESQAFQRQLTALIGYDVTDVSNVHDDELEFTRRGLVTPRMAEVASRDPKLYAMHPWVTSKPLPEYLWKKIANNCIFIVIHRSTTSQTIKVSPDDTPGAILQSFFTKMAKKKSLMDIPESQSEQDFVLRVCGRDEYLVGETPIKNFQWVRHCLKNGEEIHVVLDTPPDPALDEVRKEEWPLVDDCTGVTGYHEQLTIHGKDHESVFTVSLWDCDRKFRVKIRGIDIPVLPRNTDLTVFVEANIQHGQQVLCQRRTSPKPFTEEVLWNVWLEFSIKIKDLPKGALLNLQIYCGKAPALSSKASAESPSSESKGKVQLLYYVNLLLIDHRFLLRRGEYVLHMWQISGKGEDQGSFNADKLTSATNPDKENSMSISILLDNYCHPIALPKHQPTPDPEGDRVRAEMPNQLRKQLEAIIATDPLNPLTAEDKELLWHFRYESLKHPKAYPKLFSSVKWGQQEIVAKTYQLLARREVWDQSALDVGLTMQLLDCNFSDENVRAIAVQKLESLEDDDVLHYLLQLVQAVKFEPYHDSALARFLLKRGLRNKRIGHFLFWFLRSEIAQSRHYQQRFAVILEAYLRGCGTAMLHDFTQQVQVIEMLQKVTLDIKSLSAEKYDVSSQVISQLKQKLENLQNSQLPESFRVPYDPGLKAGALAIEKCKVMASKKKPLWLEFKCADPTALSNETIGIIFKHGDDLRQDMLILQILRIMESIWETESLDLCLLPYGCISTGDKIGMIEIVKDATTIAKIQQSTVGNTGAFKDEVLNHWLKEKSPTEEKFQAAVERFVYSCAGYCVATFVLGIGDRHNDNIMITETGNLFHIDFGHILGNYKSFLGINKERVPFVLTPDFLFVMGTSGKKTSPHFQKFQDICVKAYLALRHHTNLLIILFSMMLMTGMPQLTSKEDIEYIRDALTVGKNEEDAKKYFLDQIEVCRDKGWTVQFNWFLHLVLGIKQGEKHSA
Chain of CYP3A4 (P08684 whole entry): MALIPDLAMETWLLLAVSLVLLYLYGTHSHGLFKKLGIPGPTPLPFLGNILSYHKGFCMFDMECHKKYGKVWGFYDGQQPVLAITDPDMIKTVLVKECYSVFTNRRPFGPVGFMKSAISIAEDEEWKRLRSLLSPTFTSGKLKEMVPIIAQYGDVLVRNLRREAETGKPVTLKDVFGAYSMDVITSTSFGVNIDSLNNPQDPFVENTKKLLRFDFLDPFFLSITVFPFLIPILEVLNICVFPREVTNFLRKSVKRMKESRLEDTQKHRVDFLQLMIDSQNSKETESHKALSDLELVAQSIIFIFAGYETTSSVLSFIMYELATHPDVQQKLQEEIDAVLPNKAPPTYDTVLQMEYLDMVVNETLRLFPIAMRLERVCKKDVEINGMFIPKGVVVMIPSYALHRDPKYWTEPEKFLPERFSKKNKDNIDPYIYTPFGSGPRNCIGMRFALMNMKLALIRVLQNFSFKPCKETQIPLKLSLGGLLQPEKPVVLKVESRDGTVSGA
Chain of Voltage-gated inwardly rectifying potassium channel KCNH2 (Q12809 whole entry): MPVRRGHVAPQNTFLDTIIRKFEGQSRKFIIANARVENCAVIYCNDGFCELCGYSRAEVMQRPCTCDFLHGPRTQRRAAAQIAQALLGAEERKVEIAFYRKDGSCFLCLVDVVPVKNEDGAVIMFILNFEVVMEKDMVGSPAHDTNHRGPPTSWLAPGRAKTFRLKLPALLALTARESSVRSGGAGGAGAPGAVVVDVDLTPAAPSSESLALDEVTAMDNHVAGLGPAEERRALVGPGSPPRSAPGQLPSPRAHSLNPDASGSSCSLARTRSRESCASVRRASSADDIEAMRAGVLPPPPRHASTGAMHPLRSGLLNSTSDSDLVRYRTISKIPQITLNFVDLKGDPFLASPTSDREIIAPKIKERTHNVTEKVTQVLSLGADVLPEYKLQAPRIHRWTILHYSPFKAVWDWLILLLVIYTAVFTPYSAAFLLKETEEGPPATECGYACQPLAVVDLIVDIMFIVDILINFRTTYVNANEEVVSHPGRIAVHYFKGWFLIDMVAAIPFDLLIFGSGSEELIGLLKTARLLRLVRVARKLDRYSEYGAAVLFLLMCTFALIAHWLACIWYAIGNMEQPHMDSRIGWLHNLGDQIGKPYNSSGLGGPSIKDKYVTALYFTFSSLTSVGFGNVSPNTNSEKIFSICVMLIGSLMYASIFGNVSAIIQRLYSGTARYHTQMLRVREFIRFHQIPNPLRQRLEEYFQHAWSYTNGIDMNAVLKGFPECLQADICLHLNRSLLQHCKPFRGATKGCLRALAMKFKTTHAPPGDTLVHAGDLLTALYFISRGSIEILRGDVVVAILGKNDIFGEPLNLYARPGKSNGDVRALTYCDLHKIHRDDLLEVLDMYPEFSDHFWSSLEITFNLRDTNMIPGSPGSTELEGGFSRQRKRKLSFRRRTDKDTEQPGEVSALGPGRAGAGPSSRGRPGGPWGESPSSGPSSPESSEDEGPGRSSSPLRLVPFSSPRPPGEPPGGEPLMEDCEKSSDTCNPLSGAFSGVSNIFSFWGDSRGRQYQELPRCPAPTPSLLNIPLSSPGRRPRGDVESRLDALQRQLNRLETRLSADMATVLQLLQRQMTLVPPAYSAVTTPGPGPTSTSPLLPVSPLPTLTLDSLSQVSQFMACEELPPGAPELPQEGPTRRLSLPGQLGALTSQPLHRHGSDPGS

| IC50 [1] [nM] | IC50 [2] [nM] | IC50 [3] [nM] | bioavailability [4] [%] | AUC [5] [ng·h/mL] | AUC [6] [ng·h/mL] | Cmax [7] [ng/mL] | IC50 [8] [nM] | clearance [9] [mL/min/kg] | half-life [10] [h] | Tmax [11] [h] | IC50 [12] [nM] | Compound | also measured |
| --- | --- | --- | --- | --- | --- | --- | --- | --- | --- | --- | --- | --- | --- |
| 5.9 |  |  |  |  |  |  |  |  |  |  |  | COc1ccc(Cn2c(=O)n(C)c3c4cc(-c5cnc(OC)c(NS(=O)(=O)C6CC6)c5)ccc4ncc32)cc1 |  |
| 6.2 |  |  |  |  |  |  |  |  |  |  |  | COc1ccc(Cn2c(=O)n(C)c3c4cc(-c5cnc(OC)c(NS(=O)(=O)C(C)C)c5)ccc4ncc32)cc1 |  |
| 9.5 | 676 | 38 | 14.8 | 329 | 743 | 128 | 342 | 22.9 | 2.31 | 0.38 | 421 | COc1ccc(Cn2c(=O)n(C)c3c4cc(-c5cnc6ccccc6c5)ccc4ncc32)cc1 |  |
| 1.9 | > 1000 | 112 | 68.9 | 3830 | 1850 | 1280 | 589 | 8.24 | 3.48 | 0.25 | 891 | COc1ccc(Cn2c(=O)n(C)c3c4cc(-c5cnc(OC)c(NS(C)(=O)=O)c5)ccc4ncc32)cc1 | inhibition at 10 min, 10 µM [13]: < 10%; Ratio IC50 [14]: 59; Activity [15]: Dose-dependent effect; inhibition at 10 min, 10 µM [16]: < 10%; inhibition at 10 min, 10 µM [17]: < 10%; IC50 [18]: > 30000 nM; inhibition at 10 min, 10 µM [19]: < 10%; inhibition at 10 min, 10 µM [20]: < 10%; Activity [21]: Non-Toxic; Ratio IC50 [22]: 469; IC50 [23]: 340 nM; inhibition at 10 min, 10 µM [24]: < 10%; inhibition [25]: Active; inhibition [26]: Active; fraction unbound [27]: 0.11; Activity [28]: Non-Toxic; inhibition in vivo at 30 mg/kg/day [29]: 100%; Ratio IC50 [30]: 310 |
| 11.1 |  |  |  |  |  |  |  |  |  |  |  | COc1ccc(Cn2c(=O)n(C)c3c4cc(-c5cnc(OC)c(C)c5)ccc4ncc32)cc1 |  |
| 28.3 |  |  |  |  |  |  |  |  |  |  |  | CC(C)c1ccc(Cn2c(=O)n(C)c3c4cc(-c5cnc6ccccc6c5)ccc4ncc32)cc1 |  |
